Assay results: ChEMBL document CHEMBL4334552, “Discovery of BMS-986260, a Potent, Selective, and Orally Bioavailable TGFβR1 Inhibitor as an Immuno-oncology Agent” (ACS Med Chem Lett, 2020)
Active and inactive are the calls of the source. The rule behind the calls is not given here.

Key:
[1] = Protein binding in rat serum assessed as unbound fraction; type: ADME, cell-free
Cytochrome P450 2C9 [2] = biological target: T1, Cytochrome P450 2C9 (Homo sapiens, UniProt P11712); assay: Inhibition of recombinant CYP2C9 (unknown origin); type: ADME
T1 sequence (P11712 whole entry): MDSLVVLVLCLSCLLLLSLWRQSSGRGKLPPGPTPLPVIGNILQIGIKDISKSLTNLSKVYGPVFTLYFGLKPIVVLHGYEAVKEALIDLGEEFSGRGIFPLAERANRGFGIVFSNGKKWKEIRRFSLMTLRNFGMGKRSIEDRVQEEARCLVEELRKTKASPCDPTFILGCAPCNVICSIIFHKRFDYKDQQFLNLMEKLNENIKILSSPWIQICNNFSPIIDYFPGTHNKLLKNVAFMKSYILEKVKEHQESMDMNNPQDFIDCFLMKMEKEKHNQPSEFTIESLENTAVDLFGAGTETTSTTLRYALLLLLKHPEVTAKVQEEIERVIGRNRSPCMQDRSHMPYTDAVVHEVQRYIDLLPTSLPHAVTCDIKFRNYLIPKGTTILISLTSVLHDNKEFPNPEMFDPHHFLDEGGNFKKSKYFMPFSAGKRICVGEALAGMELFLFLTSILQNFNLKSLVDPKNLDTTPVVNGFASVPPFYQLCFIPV

[3] = Cmax in Balb/C mouse at 10 mg/kg, po; type: ADME, organism-based; design: dose 10 mg/kg, route oral; conditions: in vivo
Method in brief: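 Male Balb/C mice, n = 3, dosed at 5 mg/kg iv or 10 mg/kg po. The vehicle was 70% 25 mM acetate buffer pH 4.0, 5% ethanol and 25% PEG 400.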

[4] = Cardiovascular toxicity in rat assessed as aortic pathology at 1 mg/kg, po for 10 days; type: organism-based; conditions: in vivo, 240 h
Method in brief: (§1)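 Exploratory toxicology studies of 10 days with daily oral dosing in rats and dogs. Cardiovascular findings, including valvulopathy and aortic pathology, were assessed.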

Cytochrome P450 1A2 [5] = biological target: T2, Cytochrome P450 1A2 (Homo sapiens, UniProt P05177); assay: Induction of recombinant CYP1A2 (unknown origin) up to 24 microM; type: ADME; conditions: recombinant enzyme
T2 sequence (P05177 whole entry): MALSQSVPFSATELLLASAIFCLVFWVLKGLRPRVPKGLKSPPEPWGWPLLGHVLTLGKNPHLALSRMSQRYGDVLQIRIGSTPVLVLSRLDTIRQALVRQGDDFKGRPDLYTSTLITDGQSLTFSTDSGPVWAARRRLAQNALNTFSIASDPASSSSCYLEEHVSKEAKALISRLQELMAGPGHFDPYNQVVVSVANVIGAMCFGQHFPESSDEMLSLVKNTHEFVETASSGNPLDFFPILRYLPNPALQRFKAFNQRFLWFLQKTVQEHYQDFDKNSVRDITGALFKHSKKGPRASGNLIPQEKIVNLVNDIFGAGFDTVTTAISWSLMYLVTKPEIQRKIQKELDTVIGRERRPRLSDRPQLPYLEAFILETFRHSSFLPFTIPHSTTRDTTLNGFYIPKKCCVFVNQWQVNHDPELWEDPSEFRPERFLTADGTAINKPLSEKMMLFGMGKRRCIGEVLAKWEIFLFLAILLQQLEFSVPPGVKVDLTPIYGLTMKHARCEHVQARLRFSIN

[6] = Tmax in Balb/C mouse at 10 mg/kg, po; type: ADME, organism-based; conditions: in vivo
Method in brief: (§2)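 Male Balb/C mice (n = 3) dosed iv at 5 mg/kg and po at 10 mg/kg. Vehicle was 70% 25 mM acetate buffer pH 4.0, 5% ethanol and 25% PEG 400.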

MC-38 = assay: Antitumour activity against mouse MC38 cells allografted in C57Bl/6 mouse assessed as tumour growth upto 15 mg/kg, po qd for 28 days by digital caliper analysis; type: functional, organism-based
Method in brief: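 C57/BL6 mice bearing subcutaneous right-flank MC38 tumors (0.1 mL of 1 × 10^7 cells/mL) were randomized at about 100 mm3. Monotherapy was given orally once daily for 28 days at up to 15 mg/kg.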

[7] = MRT in Balb/C mouse at 5 mg/kg, iv; type: ADME, organism-based; conditions: in vivo; method in brief: as §2
[8] = Oral bioavailability in Sprague Dawley rat at 10 mg/kg; type: ADME, organism-based; conditions: in vivo
Method in brief: (§3)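 Male Sprague–Dawley rats (n = 3) received a PEG400 solution iv at 5 mg/kg and po at 10 mg/kg.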

[9] = Cmax in Beagle dog at 5 mg/kg, po; type: ADME, organism-based, Canis lupus familiaris; design: dose 5 mg/kg, route oral; conditions: in vivo
Method in brief: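 Male Beagle dogs, n = 2, pretreated with pentagastrin. The po dose of 5 mg/kg was in 5% ethanol, 45% PEG400 and 50% 25 mM acetate buffer pH 4.0. The iv dose of 1 mg/kg was in 5:45:50 EtOH/PEG400/saline at 1 mL/kg.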

[10] = Half life in mouse hepatocytes; type: ADME, cell-based, Hepatocyte
Cytochrome P450 2C9 [11] = biological target: T1, Cytochrome P450 2C9; assay: Induction of recombinant CYP2C9 (unknown origin) up to 24 microM; type: ADME; conditions: recombinant enzyme
[12] = biological target: Voltage-gated inwardly rectifying potassium channel KCNH2 (Homo sapiens, UniProt Q12809); assay: Inhibition of human ERG by electrophysiology analysis
Sequence of Voltage-gated inwardly rectifying potassium channel KCNH2 (Q12809 whole entry): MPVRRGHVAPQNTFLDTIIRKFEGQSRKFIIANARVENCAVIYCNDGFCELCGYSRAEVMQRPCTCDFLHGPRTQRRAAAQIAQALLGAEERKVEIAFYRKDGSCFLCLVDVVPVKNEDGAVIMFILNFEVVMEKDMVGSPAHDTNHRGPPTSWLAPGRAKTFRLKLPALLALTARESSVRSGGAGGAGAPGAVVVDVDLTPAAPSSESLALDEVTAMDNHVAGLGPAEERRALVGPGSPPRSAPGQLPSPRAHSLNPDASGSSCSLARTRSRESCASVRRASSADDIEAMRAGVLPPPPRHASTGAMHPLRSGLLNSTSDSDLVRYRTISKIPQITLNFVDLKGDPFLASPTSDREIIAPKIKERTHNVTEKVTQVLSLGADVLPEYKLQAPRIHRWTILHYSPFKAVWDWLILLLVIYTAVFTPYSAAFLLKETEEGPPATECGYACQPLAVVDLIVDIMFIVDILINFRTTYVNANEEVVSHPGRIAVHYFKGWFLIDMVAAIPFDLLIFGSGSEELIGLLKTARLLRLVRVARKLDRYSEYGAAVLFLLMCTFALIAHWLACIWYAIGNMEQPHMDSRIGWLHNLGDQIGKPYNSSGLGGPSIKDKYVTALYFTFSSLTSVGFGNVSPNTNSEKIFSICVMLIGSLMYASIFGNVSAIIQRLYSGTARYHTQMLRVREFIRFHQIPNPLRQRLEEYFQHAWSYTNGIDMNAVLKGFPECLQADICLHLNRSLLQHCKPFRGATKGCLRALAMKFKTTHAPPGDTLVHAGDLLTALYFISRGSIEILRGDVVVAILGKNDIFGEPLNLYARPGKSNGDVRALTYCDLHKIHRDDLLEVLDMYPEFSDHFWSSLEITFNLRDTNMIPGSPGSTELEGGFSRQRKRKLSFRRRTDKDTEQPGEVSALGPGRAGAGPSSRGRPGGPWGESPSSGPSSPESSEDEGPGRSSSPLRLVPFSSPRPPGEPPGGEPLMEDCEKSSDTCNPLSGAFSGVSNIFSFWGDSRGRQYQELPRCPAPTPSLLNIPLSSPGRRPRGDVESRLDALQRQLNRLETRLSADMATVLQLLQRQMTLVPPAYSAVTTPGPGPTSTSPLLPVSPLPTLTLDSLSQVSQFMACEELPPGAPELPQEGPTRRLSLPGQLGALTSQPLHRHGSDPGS

Cytochrome P450 1A2 [13] = biological target: T2, Cytochrome P450 1A2; assay: Inhibition of recombinant CYP1A2 (unknown origin); type: ADME
[14] = Cardiovascular toxicity in dog assessed as aortic pathology at 5 mg/kg, po for 10 days; type: organism-based, Canis lupus familiaris; conditions: in vivo, 240 h; method in brief: as §1
[15] = Volume of distribution at steady state in Sprague Dawley rat at 5 mg/kg, iv; type: ADME, organism-based; conditions: in vivo, read-out: Vdss; method in brief: as §3
Phosphodiesterase 4 = Phosphodiesterase 4 (Homo sapiens, UniProt P27815+Q08499+Q07343+Q08493); assay: Inhibition of PDE4 (unknown origin) by HTRF assay; type: protein assay

fraction unbound [1]: 0.1
IC50 (Cytochrome P450 2C9 [2]): > 20 µM
Cmax [3]: 16 µM
Activity (Cytochrome P450 1A2 [5]): Not Active
Tmax [6]: 18 min
MRT [7]: 9 h
bioavailability [8]: > 100%
Cmax [9]: 11.2 µM
half-life [10]: 76 min
Activity (Cytochrome P450 2C9 [11]): Not Active
IC50 (Cytochrome P450 1A2 [13]): > 20 µM
Vd [15]: 2.4 L/kg
IC50 (Phosphodiesterase 4): 11 µM
SMILES: N#Cc1cnc2ccc(-c3c(-c4ccc(F)c(Cl)c4)ncn3CCO)nn12
Activity [4]: Toxic
inhibition (MC-38): inactive
IC50 [12]: > 10 µM
Activity [14]: Toxic
